In brackets after ≈: the same amount, converted by molar mass. Activity calls are given as the source filed them. The rule behind the calls is not given here.
Experiments:
[1] = test system: Candida albicans; assay: Antifungal activity against Candida albicans ATCC 90028 assessed as inhibition of fungal growth at 20 ug/mL by alamar blue assay; type: functional, organism-based
Summary of the method: (§1)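 Broth microdilution modified from NCCLS. DMSO stocks serially diluted in saline and plated in duplicate. Inoculum set by 0.5 McFarland standard. Media: C. albicans in SDB or RPMI 1640; C. neoformans in SDB; A. fumigatus in RPMI-1640 + 5% Alamar Blue. Highest final concentration 20 µg/mL. Plates read before and after incubation by fluorescence 544ex/590em (A. fumigatus) or OD 630 nm. IC50 from percent growth vs concentration.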

[2] = test system: Candida albicans; assay: Fungicidal activity against Candida albicans ATCC 90028 at 20 ug/mL; type: functional, organism-based
[3] = test system: Cryptococcus neoformans; assay: Antifungal activity against Cryptococcus neoformans ATCC 90113 assessed as inhibition of fungal growth at 20 ug/mL by alamar blue assay; type: functional, organism-based; summary of the method: as §1
[4] = test system: Vero; assay: Cytotoxicity against african green monkey Vero cells at 20 ug/mL after 48 hrs by neutral red assay; type: cell-based; conditions: chlorocebus sabaeus
Summary of the method: (§2)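 Vero kidney fibroblasts seeded at 25,000 cells/well and grown 24 h, then exposed to samples up to 20 µg/ml for 48 h. Viable cells measured by neutral red assay. IC50 taken from growth-inhibition vs concentration curves. DMSO served as vehicle control.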

[5] = test system: Candida albicans; assay: Antifungal activity against Candida albicans ATCC 90028 at 20 ug/mL by microscopy; type: functional, organism-based
Summary of the method: (§3)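 Modified NCCLS microdilution. Samples in DMSO serially diluted in saline and tested in duplicate against inocula standardized to 0.5 McFarland. Broths: C. albicans SDB or RPMI 1640; C. neoformans SDB; A. fumigatus YM broth. Highest final concentration 20 µg/mL. MIC read visually as the lowest concentration with no detectable growth (for Alamar Blue wells, no blue-to-pink change).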

[6] = test system: Aspergillus fumigatus; assay: Antifungal activity against Aspergillus fumigatus ATCC 90906 assessed as inhibition of fungal growth at 20 ug/mL by alamar blue assay; type: functional, organism-based; summary of the method: as §1
[7] = test system: Cryptococcus neoformans; assay: Antifungal activity against Cryptococcus neoformans ATCC 90113 at 20 ug/mL by microscopy; type: functional, organism-based; summary of the method: as §3
[8] = test system: Aspergillus fumigatus; assay: Fungicidal activity against Aspergillus fumigatus ATCC 90906 at 20 ug/mL; type: functional, organism-based
[9] = test system: Cryptococcus neoformans; assay: Fungicidal activity against Cryptococcus neoformans ATCC 90113 at 20 ug/mL; type: functional, organism-based
[10] = test system: Aspergillus fumigatus; assay: Antifungal activity against Aspergillus fumigatus ATCC 90906 at 20 ug/mL by microscopy; type: functional, organism-based; summary of the method: as §3
[11] = Cytotoxicity against african green monkey Vero cells; type: cell-based; conditions: chlorocebus sabaeus, read-out: TC50 (the source's name); summary of the method: as §2
[12] = test system: Cryptococcus neoformans; assay: Antifungal activity against Cryptococcus neoformans at 20 ug/mL
[13] = test system: Candida albicans; assay: Antifungal activity against Candida albicans ATCC 90028 assessed as inhibition of fungal growth by alamar blue assay; type: functional, organism-based; summary of the method: as §1
[14] = test system: Cryptococcus neoformans; assay: Antifungal activity against Cryptococcus neoformans ATCC 90113 by microscopy; type: functional
Summary of the method: as §3, with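 “McFarland.” for “McFarland. Broths: C. albicans SDB or RPMI 1640; C. neoformans SDB; A. fumigatus YM broth.”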

[15] = test system: Cryptococcus neoformans; assay: Fungicidal activity against Cryptococcus neoformans ATCC 90113; type: functional
[16] = test system: Cryptococcus neoformans; assay: Antifungal activity against Cryptococcus neoformans ATCC 90113 assessed as inhibition of fungal growth by alamar blue assay; type: functional, organism-based; summary of the method: as §1
[17] = Cytotoxicity against african green monkey Vero cells after 48 hrs by neutral red assay; type: cell-based; conditions: chlorocebus sabaeus, read-out: TC50; summary of the method: as §2
[18] = test system: Candida albicans; assay: Antifungal activity against Candida albicans ATCC 90028 by microscopy; type: functional; summary of the method: as §3
[19] = test system: Candida albicans; assay: Fungicidal activity against Candida albicans ATCC 90028; type: functional
[20] = test system: Aspergillus fumigatus; assay: Antifungal activity against Aspergillus fumigatus ATCC 90906 assessed as inhibition of fungal growth by alamar blue assay; type: functional, organism-based; conditions: Aspergillus fumigatus, ATCC 90906; read-out: IC50; summary of the method: as §1
[21] = test system: Aspergillus fumigatus; assay: Fungicidal activity against Aspergillus fumigatus ATCC 90906; type: functional
[22] = test system: Aspergillus fumigatus; assay: Antifungal activity against Aspergillus fumigatus ATCC 90906 by microscopy; type: functional; summary of the method: as §3

| Structure (SMILES) | inhibition [1] | Activity [2] | inhibition [3] | Activity [4] | Activity [5] | inhibition [6] | Activity [7] | Activity [8] | Activity [9] | Activity [10] | IC50 [13] | MIC [14] | MFC [15] | IC50 [16] | CC50 at 48 h [17] | MIC [18] | other results |
| --- | --- | --- | --- | --- | --- | --- | --- | --- | --- | --- | --- | --- | --- | --- | --- | --- | --- |
| C[n+]1cc(Nc2cccc(Cl)c2)cc2ccccc21.[I-] | inactive | inactive | inactive | Non-toxic | inactive | inactive | inactive | inactive | inactive | inactive |  |  |  |  |  |  |  |
| C[n+]1c2ccccc2cc2[n-]c3ccccc3c21 [CRYPTOLEPINE] |  |  |  |  |  |  |  |  |  |  | 20 µg/mL (≈ 86.1 µM) | 20 µg/mL (≈ 86.1 µM) |  |  |  |  | CC50 [11]: 3.2 µg/mL (≈ 13.8 µM); MIC [12]: 12.5 µg/mL (≈ 53.8 µM) |
| C[n+]1cccc(Nc2ccccc2)c1.[I-] |  |  |  | Non-toxic |  |  |  |  |  |  |  |  |  |  |  |  |  |
| C[n+]1cccc(N(CCCCCC2CCCCC2)c2cccc(C#N)c2)c1.[I-] | inactive | inactive |  |  | inactive | inactive |  |  |  |  |  | 5 µg/mL | 5 µg/mL | 3.5 µg/mL | > 10 µg/mL |  |  |
| C[n+]1cc(Nc2ccc(Cl)cc2)cc2ccccc21.[I-] | inactive | inactive | inactive | Non-toxic | inactive | inactive | inactive | inactive | inactive | inactive |  |  |  |  |  |  |  |
| C[n+]1cc(Nc2ccccc2)cc2ccccc21.[I-] | inactive | inactive | inactive | Non-toxic | inactive | inactive | inactive | inactive | inactive | inactive |  |  |  |  |  |  |  |
| C[n+]1cc(Nc2ccccc2Cl)cc2ccccc21.[I-] | inactive | inactive | inactive | Non-toxic | inactive | inactive | inactive | inactive | inactive | inactive |  |  |  |  |  |  |  |
| C[n+]1cccc(N(CCCCCC2CCCCC2)c2ccc(F)cc2)c1.[I-] | inactive | inactive |  |  | inactive | inactive |  | inactive |  | inactive | 9.6 µg/mL | 2.5 µg/mL | 2.5 µg/mL | 1.4 µg/mL | > 10 µg/mL | 20 µg/mL |  |
| C[C@@H]1[C@H](O)[C@@H](C)/C=C/C=C/C=C/C=C/C=C/C=C/C=C/[C@H](O[C@@H]2O[C@H](C)[C@@H](O)[C@H](N)[C@@H]2O)C[C@@H]2O[C@](O)(C[C@@H](O)C[C@@H](O)[C@H](O)CC[C@@H](O)C[C@@H](O)CC(=O)O[C@H]1C)C[C@H](O)[C@H]2C(=O)O [AMPHOTERICIN B] |  |  |  |  |  |  |  |  |  |  |  |  | 1 µg/mL (≈ 1.08 µM) | 1.3 µg/mL (≈ 1.41 µM) | 7.6 µg/mL (≈ 8.22 µM) | 0.6 µg/mL (≈ 0.649 µM) | MFC [19]: 1.3 µg/mL (≈ 1.41 µM); CC50 [11]: 7.6 µg/mL (≈ 8.22 µM); IC50 [20]: 0.7 µg/mL (≈ 0.758 µM); MFC [21]: 5 µg/mL (≈ 5.41 µM); MIC [22]: 1.3 µg/mL (≈ 1.41 µM) |
| C[n+]1cccc(N(CCCCCC2CCCCC2)c2ccccc2)c1.[I-] | inactive | inactive |  |  | inactive |  |  | inactive |  | inactive | 8.3 µg/mL | 2.5 µg/mL | 2.5 µg/mL | 1.5 µg/mL | > 10 µg/mL | 20 µg/mL | IC50 [20]: 19.7 µg/mL |
| C[n+]1cccc(N(CCCCCC2CCCCC2)c2ccc(C#N)cc2)c1.[I-] |  |  |  |  |  | inactive |  |  |  |  | 19 µg/mL | 5 µg/mL | 5 µg/mL | 2.6 µg/mL | > 10 µg/mL | 20 µg/mL | MFC [19]: > 20 µg/mL |
| COc1ccc(N(CCCCCC2CCCCC2)c2ccc[n+](C)c2)cc1.[I-] |  |  |  |  |  | inactive |  |  |  |  | 5.1 µg/mL | 2.5 µg/mL | 2.5 µg/mL | 1.4 µg/mL | > 10 µg/mL | 10 µg/mL | MFC [19]: 20 µg/mL |

Source: ChEMBL document CHEMBL1641580, “Identification of 3-phenylaminoquinolinium and 3-phenylaminopyridinium salts as new agents against opportunistic fungal pathogens” (Bioorg Med Chem, 2011)
